We go through 5 molecules from ChEMBL document CHEMBL1157082, “Sesquiterpenes from Oplopanax horridus” (J Nat Prod, 2010).

Data set [1] deals with Mycobacterium tuberculosis. Briefly: Antituberculosis activity against Mycobacterium tuberculosis Erdman by microplate alamar blue assay. Type of data set: functional. The gist of the method: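 MIC read by microplate Alamar Blue assay against virulent M. tuberculosis Erdman (ATCC 35801). Rifampin served as positive control. Crude fractions were scored as percent inhibition at several concentrations, and pure isolates as MICs.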

The subject of a further data set is Vero. Briefly: Cytotoxicity against african green monkey Vero cells. Format: cell-based. The conditions noted are these: chlorocebus sabaeus. The essentials: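 IC50 in Vero cells, run alongside the MIC assay. Test concentrations were at or below 1% of the maximum achievable stock concentration in DMSO.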
Data set [2] deals with Mycobacterium tuberculosis. Kind of data set: Antituberculosis activity against Mycobacterium tuberculosis H37Ra by microplate alamar blue assay. Format: functional.
A short description of data set [3]: Selectivity index, ratio of IC50 for african green monkey Vero cells to MIC for Mycobacterium tuberculosis Erdman. Format: functional.

Values after ≈ are worked out from the molar mass of the structure shown.

`C=C[C@@H](O)C#CC#C[C@@H](O)/C=C\CCCCCCC` [FALCARINDIOL] came in with an MIC in data set [1] of 6.2 µg/mL (≈ 23.8 µM). Besides, in the data set with Vero, the Activity entry is given as “Non-toxic”.

In data set [1], `C=CC1(C)CC/C=C(/C)CCC(C(C)(C)O)O1` (stereo not given) [NEROPLOMACROL] returned an MIC of more than 128 µg/mL. In the data set on Vero, the Activity entry is on record as “Non-toxic”.

In data set [1], `C=C[C@@](C)(O)CC[C@@H](O)[C@]1(C)CC[C@H](C(C)(C)O)O1` (relative stereo) [NEROPLOFUROL] had an MIC of more than 128 µg/mL. Also, the Activity entry with Vero is on record as “Non-toxic”.

In data set [2], `c1cc2c(cc1[C@H]1OC[C@H]3[C@@H]1CO[C@@H]3c1ccc3c(c1)OCO3)OCO2` [SESAMIN] registered a minimal inhibitory concentration (MIC) of more than 200 µg/mL.

Consider `CCCCCCC/C=C\[C@H](O)C#CC#C[C@@H](O)CC` [OPLOPANDIOL], for which the “Selectivity Index” value in data set [3] worked out at 6.2. For the same molecule, in data set [1], the minimum inhibitory concentration (MIC) was 61.5 µg/mL (≈ 234 µM). Also, in the data set on Vero, the Activity entry is “Non-toxic”.
